Screening results (PubChem BioAssay)
CHOP UPR activ: activators of apoptotic arm of unfolded protein response (CHOP); CHO-CHOP luciferase reporter, UPR activation, luminescence; percent of tunicamycin response over DMSO baseline; activation, % at 10 µM; 330,000 compounds, 0.34% hits; AID 449763;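 active = at 10 µM dose, activation of 40% or more, normalized to positive control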
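Assay system: CHO cells with stable CHOP pathway luciferase reporter; Buffer or medium: F12 plus 10% serum; Times: 16-18 h cell attachment, then 6 h compound exposure, 37 °C; Signal: luciferase luminescence; Read-out basis: percent activation relative to tunicamycin control; Control set: tunicamycin high control, DMSO low control.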
Beta cell apopt: beta cell apoptosis inhibition. INS-1E cytokine-induced death, ATP luminescence, 48 h; percent of positive-control rescue, neutral wells zero. protection from apoptosis, % (no concentration beside the values). 300,000 compounds, 0.8% hits;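 active = Every replicate reaches about 75%, or at least half do and their mean reaches it too, limit read from the data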;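 note: higher means more ATP so stronger rescue from cytokine killing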
CSC inhib: cancer stem cell inhibition. cancer stem cell-like cells viability, luminescence. inhibition, % at 7.5 µM. 300,000 compounds, 1.1% hits. AID 2717; in the data active = inhibition above about 75%; tested in HMLE shEcad cells
XBP1 UPR activ: activators of adaptive arm of unfolded protein response (XBP1); CHO-XBP1 luciferase reporter, IRE1-XBP1 UPR activation, luminescence; percent of tunicamycin response, DMSO as zero; activation, % at 20 µM; 330,000 compounds, 0.33% hits; AID 463104;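 active = versus positive control, 20 µM dose yields 30% or more activation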
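Material – CHO cell line with stable XBP1 luciferase reporter · Buffer or medium – F12 plus 10% FBS · Compound – single point, 20 µM final compound, 1% DMSO · Schedule – 16-18 h cell attachment at 37 °C, then 6 h compound exposure · Signal – Steady-Glo luminescence read · Benchmarks – high control tunicamycin 10 µg/mL final, low control DMSO vehicle only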
Mdm2-MdmX inh: inhibitors of human Mdm2/MdmX interaction; O15151+Q00987; SaOS-2 split-luciferase Mdm2/MdmX complementation, luminescence; inhibition, % at 8 µM; 330,000 compounds, 3% hits; AID 485346;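 active = inhibition of at least 50% at 8 µM in the primary screen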
Target sequence (O15151 whole entry, looked up): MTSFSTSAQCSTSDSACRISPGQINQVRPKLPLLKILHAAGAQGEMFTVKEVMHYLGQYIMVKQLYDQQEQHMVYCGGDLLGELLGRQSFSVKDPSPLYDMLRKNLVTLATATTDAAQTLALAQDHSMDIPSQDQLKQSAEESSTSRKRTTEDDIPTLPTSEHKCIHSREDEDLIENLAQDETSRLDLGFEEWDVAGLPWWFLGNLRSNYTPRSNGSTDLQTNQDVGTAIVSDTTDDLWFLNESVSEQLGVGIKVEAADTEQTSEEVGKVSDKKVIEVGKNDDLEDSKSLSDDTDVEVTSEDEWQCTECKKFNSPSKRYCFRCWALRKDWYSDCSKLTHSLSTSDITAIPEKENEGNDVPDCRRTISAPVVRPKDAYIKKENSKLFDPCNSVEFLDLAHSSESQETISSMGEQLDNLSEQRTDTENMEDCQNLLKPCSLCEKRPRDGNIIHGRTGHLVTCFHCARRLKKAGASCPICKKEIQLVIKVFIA
Target sequence (Q00987 whole entry, looked up): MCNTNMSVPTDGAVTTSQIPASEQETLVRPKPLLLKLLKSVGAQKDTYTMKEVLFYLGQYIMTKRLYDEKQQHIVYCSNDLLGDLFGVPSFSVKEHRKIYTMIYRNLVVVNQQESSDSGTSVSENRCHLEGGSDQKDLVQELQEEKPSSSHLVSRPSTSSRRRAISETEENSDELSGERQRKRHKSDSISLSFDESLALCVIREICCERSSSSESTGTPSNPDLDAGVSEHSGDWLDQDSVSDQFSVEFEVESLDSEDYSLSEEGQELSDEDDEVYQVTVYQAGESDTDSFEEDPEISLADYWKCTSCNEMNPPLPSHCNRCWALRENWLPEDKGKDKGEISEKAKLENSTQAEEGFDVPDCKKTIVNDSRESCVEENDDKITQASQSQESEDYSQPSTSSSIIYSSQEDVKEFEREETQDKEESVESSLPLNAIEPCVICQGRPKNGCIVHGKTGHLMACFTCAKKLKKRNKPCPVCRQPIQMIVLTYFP
T cruzi repl: T. cruzi replication inhibition; T. cruzi beta-gal in NIH3T3, luminescence, 90 h; inhibition, % (no concentration beside the values); 300,000 compounds, 1.4% hits; AID 1885;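 active = mean inhibition across valid replicates above about 55%, limit read from the data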;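 note: signal also drops with host cell toxicity which is not excluded here; higher percent means less beta-gal luminescence so fewer parasites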
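assay system = mouse NIH/3T3 fibroblasts infected with β-gal-expressing T. cruzi Tulahuen C4 | input = 5,000 NIH/3T3 host cells per well | buffer or medium = DMEM plus 2% FBS | timing = 3 h host attachment, then at least 90 h co-culture | measured by = GalScreen luminescence, 60 min | evaluation = luminescence reflecting intracellular parasite burden, expressed as percent inhibition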
UPR XBP1 confirm: adaptive UPR (XBP1) activation, confirmed | 1,000 compounds, 63% hits | shares compounds with XBP1 UPR activ | activation, % at 20 µM | CHO-XBP1 IRE1-XBP1 luciferase reporter, luminescence;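 active = reporter signal at least 30% of the positive control's activation in two or more of four replicate wells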
A number is an active result. Shown are actives, neighbours in structure and some others; about 5% of the full set was active somewhere.

What do the screens show for `CC/C(=N/Nc1ccccc1)c1cnnc(-c2ccccc2)n1`?
CHOP UPR activ: inactive; Beta cell apopt: inactive; CSC inhib: inactive; XBP1 UPR activ: 69.2; Mdm2-MdmX inh: inactive; T cruzi repl: inactive; UPR XBP1 confirm: inactive

What do the screens show for `O=C(Nc1ccc(O)c(-c2nc3ccccc3s2)c1)c1cc(=O)c2ccccc2o1`?
CHOP UPR activ: inactive; Beta cell apopt: inactive; CSC inhib: inactive; XBP1 UPR activ: 42; Mdm2-MdmX inh: inactive; T cruzi repl: inactive; UPR XBP1 confirm: 94

How did O=C(Nc1ccc(-c2nc3c(ccc4ccccc43)o2)cc1)c1ccco1 do in these assays?
CHOP UPR activ: inactive; Beta cell apopt: inactive; CSC inhib: inactive; XBP1 UPR activ: 33; Mdm2-MdmX inh: inactive; T cruzi repl: inactive; UPR XBP1 confirm: inactive

What do the screens show for `O=C(c1ccc([N+](=O)[O-])o1)N1CCN(c2nc3ccc(F)cc3s2)CC1`?
CHOP UPR activ: inactive; Beta cell apopt: inactive; CSC inhib: inactive; XBP1 UPR activ: inactive; Mdm2-MdmX inh: inactive; T cruzi repl: inactive

How did O=C(O)Cn1c(CCS(=O)(=O)c2ccc(Br)cc2)nc2ccccc21 do in these assays?
CHOP UPR activ: inactive; Beta cell apopt: inactive; CSC inhib: inactive; XBP1 UPR activ: inactive; Mdm2-MdmX inh: inactive; T cruzi repl: inactive

What do the screens show for `COc1ccc(NC(=O)CCNC(=O)c2ccco2)cc1Cl`?
CHOP UPR activ: inactive; Beta cell apopt: inactive; CSC inhib: inactive; XBP1 UPR activ: inactive; Mdm2-MdmX inh: inactive; T cruzi repl: inactive

How did COC(=O)c1ccc2c(=O)n(CC3CCCO3)c(SCC(=O)Nc3ccccc3Cl)nc2c1 (stereo not drawn) do in these assays?
CHOP UPR activ: inactive; Beta cell apopt: inactive; CSC inhib: inactive; XBP1 UPR activ: 35; Mdm2-MdmX inh: inactive; T cruzi repl: inactive; UPR XBP1 confirm: inactive

What do the screens show for `O=C(COc1ccc2ccc(=O)oc2c1)Nc1c(Cl)cccc1C(F)(F)F`?
CHOP UPR activ: inactive; Beta cell apopt: inactive; CSC inhib: inactive; XBP1 UPR activ: 31; Mdm2-MdmX inh: inactive; T cruzi repl: inactive; UPR XBP1 confirm: inactive

Results for COC(=O)c1ccc(NC(=S)N2CCN(Cc3ccccc3OC)CC2)cc1 ?
CHOP UPR activ: inactive; Beta cell apopt: inactive; CSC inhib: inactive; XBP1 UPR activ: inactive; Mdm2-MdmX inh: inactive; T cruzi repl: inactive

How did COc1ccc(N(CC(=O)Nc2c(C)n(C)n(-c3ccccc3)c2=O)S(=O)(=O)c2ccccc2)cc1OC do in these assays?
CHOP UPR activ: inactive; Beta cell apopt: inactive; CSC inhib: inactive; XBP1 UPR activ: 90; Mdm2-MdmX inh: inactive; T cruzi repl: inactive; UPR XBP1 confirm: inactive

What do the screens show for `N#Cc1c(-c2ccc3c(c2)OCO3)ccn2nc(-c3cccc(C(F)(F)F)c3)nc12`?
CHOP UPR activ: inactive; Beta cell apopt: inactive; CSC inhib: inactive; XBP1 UPR activ: 53; Mdm2-MdmX inh: inactive; T cruzi repl: inactive; UPR XBP1 confirm: 50

What do the screens show for `Cc1ccc(N/C=C/C(=O)c2sc(-c3ccccc3)nc2C)cc1`?
CHOP UPR activ: inactive; Beta cell apopt: inactive; CSC inhib: inactive; XBP1 UPR activ: inactive; Mdm2-MdmX inh: inactive; T cruzi repl: inactive

How did O=C(Nc1ccc(SC(F)F)cc1)c1cc(-c2ccncc2)nc2ccccc12 do in these assays?
CHOP UPR activ: inactive; Beta cell apopt: inactive; XBP1 UPR activ: 63.5; Mdm2-MdmX inh: inactive; UPR XBP1 confirm: 48.2

How did COc1ccc(C(=O)/C=C/c2cccs2)c(OC(=O)c2cccc([N+](=O)[O-])c2)c1 do in these assays?
CHOP UPR activ: inactive; Beta cell apopt: inactive; CSC inhib: inactive; XBP1 UPR activ: 42; Mdm2-MdmX inh: inactive; T cruzi repl: inactive; UPR XBP1 confirm: 56

Results for COc1ccc(S(=O)(=O)Nc2ccc3c(c2)C(=O)N([C@H](C)CO)C[C@H](C)[C@@H](CN(C)S(=O)(=O)c2c(C)noc2C)O3)cc1 ?
CHOP UPR activ: inactive; Beta cell apopt: inactive; CSC inhib: inactive; XBP1 UPR activ: inactive; Mdm2-MdmX inh: inactive

What do the screens show for `c1ccc2c(NCC3CCCO3)nc(N3CCOCC3)nc2c1` (stereo not drawn)?
CHOP UPR activ: inactive; Beta cell apopt: inactive; CSC inhib: inactive; XBP1 UPR activ: inactive; Mdm2-MdmX inh: inactive; T cruzi repl: inactive

What do the screens show for `COC(=O)COc1cc(Cl)c(C=O)cc1OC`?
CHOP UPR activ: inactive; Beta cell apopt: inactive; CSC inhib: inactive; XBP1 UPR activ: inactive; Mdm2-MdmX inh: inactive; T cruzi repl: inactive

Results for CC(C)c1cccc(-c2ccc3c(c2)S(=O)(=O)c2cccc(C(=O)NC4CCCC4)c2C3=O)c1 ?
CHOP UPR activ: inactive; Beta cell apopt: inactive; CSC inhib: inactive; XBP1 UPR activ: 33; Mdm2-MdmX inh: inactive; UPR XBP1 confirm: inactive

How did CCCOc1ccc(Cl)cc1/C=C1/C(=O)ON=C1C do in these assays?
CHOP UPR activ: inactive; Beta cell apopt: inactive; CSC inhib: inactive; XBP1 UPR activ: inactive; Mdm2-MdmX inh: inactive; T cruzi repl: inactive

Results for COc1ccc(S(=O)(=O)N2c3cc(Cl)ccc3Oc3nc4ccccc4nc32)cc1 ?
CHOP UPR activ: inactive; Beta cell apopt: inactive; CSC inhib: inactive; XBP1 UPR activ: 39.3; Mdm2-MdmX inh: inactive; T cruzi repl: inactive; UPR XBP1 confirm: 31.1

What do the screens show for `O=C(NC1CCCc2c1cnn2-c1ccccc1F)c1ccccc1N1CCOCC1` (stereo not drawn)?
CHOP UPR activ: inactive; Beta cell apopt: inactive; CSC inhib: inactive; XBP1 UPR activ: inactive; Mdm2-MdmX inh: inactive; T cruzi repl: inactive

What do the screens show for `O=C(NCC1CCCO1)c1nn2c(C(F)(F)F)cc(-c3cc(Br)cs3)nc2c1Br` (stereo not drawn)?
CHOP UPR activ: inactive; Beta cell apopt: inactive; XBP1 UPR activ: 42; Mdm2-MdmX inh: inactive; T cruzi repl: inactive; UPR XBP1 confirm: 40

What do the screens show for `COC(=O)C(C)NC(=O)C12CC3CC(C1)CC(c1ccc(C)cc1)(C3)C2` (stereo not drawn)?
CHOP UPR activ: inactive; Beta cell apopt: inactive; CSC inhib: inactive; XBP1 UPR activ: inactive; Mdm2-MdmX inh: inactive; T cruzi repl: inactive

Results for NS(=O)(=O)c1ccc(N/N=C2/CCCCC2C2CCCCC2)c([N+](=O)[O-])c1 (stereo not drawn) ?
CHOP UPR activ: inactive; Beta cell apopt: 76; CSC inhib: active; XBP1 UPR activ: 55; Mdm2-MdmX inh: inactive; T cruzi repl: inactive; UPR XBP1 confirm: 84
